Activity calls are given as the source filed them. No cut-off for these calls is given here.
Tests used:
Mus musculus [1] = experiment: Toxicity in Balb/c mouse assessed as body weight loss at 3 mg/kg, iv encapsulated within cucurbit[8]uril administered twice weekly for 2 weeks; assay type: organism-based; conditions: in vivo, 336 h
Outline: (§1)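 Non-tumor-bearing female Balb/c mice (9 weeks old), four per group, were dosed iv by tail vein on days 0, 3, 7 and 10. Dose was 2 mg/kg as mitoxantrone (complex adds 3 mg/kg Q[8]) in 0.9% saline vehicle. Body weight was recorded daily and expressed as mean change from baseline.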

4T1.2 [2] = experiment: Antitumor activity against mouse 4T1.2 cells implanted in Balb/c mouse assessed as tumor growth inhibition at 3 mg/kg, iv encapsulated within cucurbit[8]uril administered twice weekly for 2 weeks; assay type: functional, organism-based
Outline: (§2)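 Female Balb/c mice given 1 × 105 4T1.2 cells into the fourth mammary fat pad. Dosing started once tumors were palpable on day 8. Dosed iv by tail vein twice weekly for 2 weeks, 2 mg/kg as mitoxantrone (complex adds 3 mg/kg Q[8]), in 0.9% saline vehicle. Primary tumors measured with digital calipers. Groups n = 10–11. One-way ANOVA against vehicle.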

4T1.2 [3] = experiment: Antitumor activity against mouse 4T1.2 cells implanted in Balb/c mouse assessed as mouse survival time at 3 mg/kg, iv encapsulated within cucurbit[8]uril administered twice weekly for 2 weeks measured up to 33 days; assay type: functional
Outline: (§3)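 Female Balb/c mice given 1 × 10^5 4T1.2 cells into the fourth mammary fat pad. Treatment started on day 8 once tumours were palpable: 2 mg/kg mitoxantrone-equivalent (complex formulation also 3 mg/kg Q[8]) or 0.9% saline vehicle, by tail-vein iv, twice weekly for 2 weeks. Monitored to day 33. Culled at >20% weight loss, tumour >1500 mm3 or metastatic distress. Kaplan–Meier analysis with log-rank test.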

4T1.2 [4] = experiment: Antitumor activity against mouse 4T1.2 cells implanted in Balb/c mouse assessed as mouse survival rate at 2 mg/kg, iv administered twice weekly for 2 weeks measured up to 33 days (rvb = 30%); assay type: functional; conditions: 4T1.2, iv; outline: as §3
Mus musculus [5] = experiment: Toxicity in Balb/c mouse implanted with mouse 4T1.2 cells assessed as body weight loss at 3 mg/kg, iv encapsulated within cucurbit[8]uril administered twice weekly for 2 weeks; assay type: organism-based; conditions: in vivo, 336 h
Outline: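 Mice bore orthotopic 4T1.2 mammary fat pad tumors, with treatment begun on day 8. Dosing was iv twice weekly for 2 weeks at 2 mg/kg mitoxantrone plus 3 mg/kg Q[8], in saline vehicle. Body weight was monitored. Culling at >20% weight loss, tumor >1500 mm3, or metastatic distress.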

4T1.2 [6] = experiment: Antitumor activity against mouse 4T1.2 cells implanted in Balb/c mouse assessed as tumor growth inhibition at 2 mg/kg, iv administered twice weekly for 2 weeks; assay type: functional, organism-based; outline: as §2
4T1.2 [7] = experiment: Growth inhibition of mouse 4T1.2 cells up to 20000 nM encapsulated within cucurbit[8]uril after 48 hrs by MTT assay; assay type: functional, cell-based
Mus musculus [8] = experiment: Toxicity in Balb/c mouse assessed as body weight loss at 2 mg/kg, iv administered twice weekly for 2 weeks relative to control; assay type: organism-based; conditions: in vivo, 336 h; outline: as §1
4T1.2 [9] = experiment: Growth inhibition of mouse 4T1.2 cells up to 20000 nM after 48 hrs by MTT assay; assay type: functional, cell-based
[10] = Drug uptake in mouse 4T1.2 cell at 5 uM after 4 hrs by laser scanning confocal microscopic method
[11] = Drug uptake in mouse 4T1.2 cell lysosomes at 5 uM encapsulated within cucurbit[8]uril after 20 mins by LysoTracker Green staining based laser scanning confocal microscopic method; assay type: ADME, Lysosome
[12] = Drug uptake in mouse 4T1.2 cell at 5 uM encapsulated within cucurbit[8]uril after 4 hrs by laser scanning confocal microscopic method

## O=C1c2c(O)ccc(O)c2C(=O)c2c(NCCNCCO)ccc(NCCNCCO)c21 [MITOXANTRONE]
Mus musculus [1]
  Activity: Non-Toxic
4T1.2 [2]
  TGI: Active
4T1.2 [3]
  Survival: 26 days
4T1.2 [4]
  survival at 2 mg/kg: 60%
Mus musculus [5]
  Activity: Non-Toxic
4T1.2 [6]
  TGI: Active
4T1.2 [7]
  growth inhibition (GI): Active
Mus musculus [8]
  Activity: 15%
4T1.2 [9]
  growth inhibition (GI): Active
[10]
  Drug uptake: Active
[11]
  Drug uptake: Active
[12]
  Drug uptake: Active

Reference: ChEMBL document CHEMBL3994676, “Encapsulation of Mitoxantrone within Cucurbit[8]uril Decreases Toxicity and Enhances Survival in a Mouse Model of Cancer” (ACS Med Chem Lett, 2017)
